T cell modulator: T cell immune modulation candidate; 2C CD8+ T cell-vesicle binding, flow cytometry; active compounds read low; response (vesicle binding), % at 7 µM; 330,000 tested, 0.068% active; AID 2052;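 active means response, share of CD8 T cells binding vesicles, and their 90th percentile fluorescence all below set limits, cut at about 80% in these data, passing the limit was not always enough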;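 further: values below 100% mean blocked vesicle binding to the CD8+ T cells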
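Read-out – percent CD8+ FL2 mean versus row control · System – murine 2C transgenic CD8+ T lymphocytes · Times – 1.5 h cell–vesicle binding at 37 °C, then 20 min icy labelling · Control set – naked vesicles low, QL9 vesicles with vehicle high · Detection – cytometric PE anti-B7-1 and Alexa647 anti-CD8 signals after 1% paraformaldehyde fixation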
proKLK7 act: activators of human kallikrein-7 zymogen. P49862. purified proKLK7, EDANS-DABCYL substrate fluorescence; 100% is mature enzyme control, 0% vehicle. 370,000 tested, 0.9% active. AID 652039. activation, % at 7 µM;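 active means activation above the mean of all tested compounds plus 3 SD, computed per campaign excluding outliers beyond control limits, cut at about 13% in these data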
MIN6 prolif: induces beta-cell replication in MIN6 cells. MIN6 cells proliferation, ATPlite luminescence, 48 h; cells starved in 0.2% serum; 100% = growth in 10% serum. proliferation, % at 10 µM. 330,000 tested, 0.29% active. AID 2380;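 active means compounds whose signal lies at least 3.5 SD above the mean of all wells on their plate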
Rce1 inhib: yeast Ras-converting enzyme inhibition; calls only; yeast membranes, quenched prenylated peptide cleavage fluorescence; AID 2563; 290,000 tested, 0.27% active;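 active means fall in fluorescence gain of 50% or more versus controls, with final raw signal at or below 3038400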
Target sequence (Q03530 whole entry, looked up): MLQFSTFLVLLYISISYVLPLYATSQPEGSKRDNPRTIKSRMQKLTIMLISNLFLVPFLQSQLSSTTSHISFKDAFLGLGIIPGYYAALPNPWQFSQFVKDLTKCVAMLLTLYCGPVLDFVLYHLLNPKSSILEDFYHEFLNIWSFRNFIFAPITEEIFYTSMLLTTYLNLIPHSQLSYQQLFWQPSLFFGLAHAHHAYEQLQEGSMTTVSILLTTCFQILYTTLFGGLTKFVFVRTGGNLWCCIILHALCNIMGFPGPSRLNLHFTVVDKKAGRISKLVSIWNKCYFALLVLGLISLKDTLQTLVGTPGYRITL
Yeast superoxide: lowers age-related superoxide in aged yeast cells. S. cerevisiae aged cells, superoxide DHE fluorescence; active compounds read low. superoxide response (% of plate mean), % at 10 µM. 330,000 tested, 0.18% active;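 active means superoxide response under a set limit, about three screen SD below normal, cut at about 65% in these data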;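 further: yeast aged for seven days with compound at 30 °C before DHE staining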
V-ATPase pHluor: yeast V-ATPase proton transport regulation by pHLuorin | S. cerevisiae, pHLuorin cytosolic pH fluorescence | response, % at 10 µM | 350,000 tested, 0.37% active; in the data active means response mostly above about 7.3%, no sharp cut-off; inactive means mostly below about 5.4%; further: actives read high
KLK7 act conf: proKLK7 activation, confirmation; 3,200 tested, 68% active; activation, % at 7 µM; purified proKLK7, EDANS-DABCYL substrate fluorescence; scaled: vehicle 0, mature enzyme 100; shares compounds with proKLK7 act;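 active means activation, as change over the incubation, above the mean of all tested compounds plus 3 SD, cut at about 13% in these data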
EDANS-DABCYL int: counter-screen for kallikrein-7 activators: EDANS-DABCYL optical interference; shares compounds with proKLK7 act; EDANS-DABCYL substrate fluorescence interference, no enzyme, 4 h; solvent 0%, active enzyme control 100%; activation, % at 7 µM; 3,200 tested, 80% active;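 active means activation above the all-compound mean plus 3 SD, ignoring values outside control-based bounds, cut at about 4.8% in these data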;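 further: value is the 4 h activation minus the activation read at time zero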
K7 EDANS ctr: EDANS fluorescence interference in dose response, no enzyme | 250 tested, 20% active | shares compounds with proKLK7 act | EC50, µM | EDANS-DABCYL peptide fluorescence interference | AID 720493;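 active means compounds that raise the fluorescence signal in this interference counterscreen, with EC50 at or below 10 µM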;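 further: intact quenched peptide substrate alone read at 355 nm excitation and 520 nm emission; signal is fluorescence gain from T0 to T4 after four hours at room temperature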
Large screens that a line does not name were inactive (follow-up assays come after a bar, where shown). Hits are enriched below; roughly 1.9% of the tested compounds scored in any of these assays.

COc1cc(/C=N/N2CCN(c3ccccc3OC)CC2)ccc1OC(C)=O	none
CN(CCO)c1ccc2c(c1)Oc1ccccc1CN(Cc1cn(Cc3ccc(F)cc3)nn1)S2(=O)=O	none (no result: T cell modulator, MIN6 prolif, Rce1 inhib, Yeast superoxide, V-ATPase pHluor)
Cc1ccc(C(=O)Nc2ccc3nccnc3c2)cc1	proKLK7 act 12.6 | KLK7 act conf 45.4 | EDANS-DABCYL int 38.1 | K7 EDANS ctr 9.19
C=CCn1c(C)nnc1SCC(=O)Nc1ccc2c(c1)OCCO2	none (no result: Rce1 inhib)
CCN(CC(=O)NC(C)(C)C)C(=O)CN1c2cccc3cccc(c23)S1(=O)=O	proKLK7 act 15 | KLK7 act conf inactive | EDANS-DABCYL int inactive
CC(C)C[C@@H]1COc2cc(Br)ccc2S(=O)(=O)N1Cc1cn(Cc2ccc(F)cc2)nn1	none (no result: T cell modulator, MIN6 prolif, Rce1 inhib, Yeast superoxide, V-ATPase pHluor)
CCc1cc2c(CN3CCN(C)CC3)cc(=O)oc2cc1O	proKLK7 act 78 | KLK7 act conf 68 | EDANS-DABCYL int 75
CCC(C)c1ccc(NC(=O)CSc2nnc(-c3cccc(C)c3)n2C)cc1 (stereo unspecified)	none (no result: T cell modulator, MIN6 prolif, Rce1 inhib, Yeast superoxide, V-ATPase pHluor)
Cc1ccc(NC(=O)c2cccc(NC(=O)/C=C/c3ccco3)c2)cc1C	none
O=C(NN1CCOCC1)c1cc(-c2cccs2)nc2ccccc12	proKLK7 act 37.1 | KLK7 act conf 33.3 | EDANS-DABCYL int 35.9
COc1cc(OC)cc(-c2c(-c3ccc(F)cc3)c3cc(-c4ccc(SC)cc4)ccc3n2C)c1	none (no result: Rce1 inhib)
O=c1c(-c2ccccc2)coc2c(CN3CCCC3)c(O)ccc12	proKLK7 act 66.5, Rce1 inhib active | KLK7 act conf 38.8 | EDANS-DABCYL int 48.6
COCCSc1nc2c(c(=O)[nH]c(=O)n2C)n1CCCc1ccccc1	none
COC(=O)C1CN(Cc2cn(Cc3ccc(Cl)cc3)nn2)CCS(=O)(=O)N1Cc1ccc(Cl)cc1 (stereo unspecified)	none (no result: T cell modulator, MIN6 prolif, Rce1 inhib, Yeast superoxide, V-ATPase pHluor)
CC(C)(C)OC(=O)CN1c2cccc3cccc(c23)S1(=O)=O	proKLK7 act 13 | KLK7 act conf inactive | EDANS-DABCYL int 13
O=C(CN1CCc2onc(-c3ccc(-n4cc(-c5ccccc5)nn4)cc3)c2C1=O)N1CCOCC1	none (no result: T cell modulator, MIN6 prolif, Rce1 inhib, Yeast superoxide, V-ATPase pHluor)
CCOc1ccc(NC(=S)N2CCC(C(=O)c3ccc(OC)cc3)CC2)cc1	none (no result: T cell modulator, MIN6 prolif, Rce1 inhib, Yeast superoxide)
CCCN1CCN(CCCNC(=O)c2cc3c(s2)-c2ccccc2OC3)CC1	proKLK7 act 38 | KLK7 act conf 71 | EDANS-DABCYL int 76
Cc1ccc2nc3nc(NCC4CCCO4)c(C(=O)NC4CCCC4)cc3c(=O)n2c1 (stereo unspecified)	proKLK7 act 24.5 | KLK7 act conf inactive | EDANS-DABCYL int inactive
Cc1cc(NC(=O)COC(=O)CSc2nc3cc(Cl)ccc3n2Cc2ccccc2)no1	proKLK7 act 13 | KLK7 act conf inactive | EDANS-DABCYL int inactive
COC(=O)c1ccccc1NS(=O)(=O)c1ccc(NC(C)=O)cc1	none (no result: Rce1 inhib)
Cc1cc(N2CCCN(C)CC2)n2nc(C)nc2n1	none (no result: T cell modulator, MIN6 prolif, Rce1 inhib, Yeast superoxide, V-ATPase pHluor)
O=C(Nc1ccc2nccnc2c1)Nc1ccccc1Cl	proKLK7 act 19.9 | KLK7 act conf 46.1 | EDANS-DABCYL int 43.8
Cc1ccc(-c2cc(C(=O)OCC(=O)N(C)C3CCS(=O)(=O)C3)c3ccccc3n2)c(C)c1 (stereo unspecified)	none

Source: PubChem (several laboratories)
